pIC50: −log10 of the molar value. Values after ≈ are worked out from the molar mass of the structure shown. Active and inactive are the calls of the source. The calls are words filed in the database; no cut-off is given here.
Assays:
[1] = test system: Plasma; experiment: Metabolic stability in human plasma assessed as compound remaining at 5 uM after 5 hrs; type: ADME, cell-free
In short: (§1)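 Compound incubated in human or mouse plasma; stability reported as percent remaining after 5 h.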

[2] = target: T1, Proteinase-activated receptor 1 (Homo sapiens) (UniProt P25116); conditions: Plasma, 3 uM
T1 sequence (whole entry): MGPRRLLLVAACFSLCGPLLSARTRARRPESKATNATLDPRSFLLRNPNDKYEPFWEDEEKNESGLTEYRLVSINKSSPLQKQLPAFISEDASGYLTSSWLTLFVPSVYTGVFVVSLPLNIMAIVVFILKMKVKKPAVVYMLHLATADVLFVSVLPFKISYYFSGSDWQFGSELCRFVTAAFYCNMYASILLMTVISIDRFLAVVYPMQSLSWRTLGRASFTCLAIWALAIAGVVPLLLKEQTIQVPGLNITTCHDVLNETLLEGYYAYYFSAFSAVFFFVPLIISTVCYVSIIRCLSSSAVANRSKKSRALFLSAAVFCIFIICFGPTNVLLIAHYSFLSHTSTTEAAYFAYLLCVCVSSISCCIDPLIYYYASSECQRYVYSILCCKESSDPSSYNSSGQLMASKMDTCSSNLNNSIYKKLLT

[3] = target: cGMP-inhibited 3',5'-cyclic phosphodiesterase 3A (Homo sapiens) (UniProt Q14432); experiment: Inhibition of PDE3A
[4] = target: T1, Proteinase-activated receptor 1 (Homo sapiens); conditions: 3 uM
[5] = target: T1, Proteinase-activated receptor 1 (Homo sapiens); conditions: 3 uM; remark: listed apart in the source
[6] = test system: Plasma; experiment: Plasma protein binding in human; type: ADME, cell-free
[7] = target: T1, Proteinase-activated receptor 1 (Homo sapiens); experiment: Inhibition of SFLLRN-NH2-stimulated PAR1-mediated platelet activation in […] assessed as surface expression of P-selectin at 10 uM after 20 mins by flow cytometry; type: cell-based
[8] = target: T1, Proteinase-activated receptor 1 (Homo sapiens); conditions: Plasma, 3 uM; remark: listed apart in the source
[9] = Solubility of the compound in phosphate buffered saline; type: physicochemical; conditions: buffer
[10] = target: T1, Proteinase-activated receptor 1 (Homo sapiens); conditions: 3 uM; remark: listed apart in the source
[11] = target: T1, Proteinase-activated receptor 1 (Homo sapiens); conditions: 3 uM; remark: listed apart in the source
[12] = target: T1, Proteinase-activated receptor 1 (Homo sapiens); conditions: 3 uM; remark: listed apart in the source
[13] = test system: Plasma; experiment: Metabolic stability in mouse plasma assessed as compound remaining at 5 uM after 5 hrs; type: ADME, cell-free; in short: as §1
[14] = target: T1, Proteinase-activated receptor 1 (Homo sapiens); conditions: Plasma, 3 uM; remark: listed apart in the source
[15] = target: T2, Proteinase-activated receptor 1 (Homo sapiens, UniProt P25116); experiment: Inhibition of SFLLRN-NH2-stimulated PAR1-mediated platelet activation in […] assessed as surface expression of P-selectin after 20 mins by flow cytometry; design: species or system Plasma
T2 sequence (P25116 whole entry): T1 sequence (whole entry)

[16] = target: T1, Proteinase-activated receptor 1 (Homo sapiens); conditions: Plasma, 3 uM; remark: listed apart in the source

cGMP-inhibited 3',5'-cyclic phosphodiesterase 3A (Homo sapiens), sequence (Q14432 whole entry): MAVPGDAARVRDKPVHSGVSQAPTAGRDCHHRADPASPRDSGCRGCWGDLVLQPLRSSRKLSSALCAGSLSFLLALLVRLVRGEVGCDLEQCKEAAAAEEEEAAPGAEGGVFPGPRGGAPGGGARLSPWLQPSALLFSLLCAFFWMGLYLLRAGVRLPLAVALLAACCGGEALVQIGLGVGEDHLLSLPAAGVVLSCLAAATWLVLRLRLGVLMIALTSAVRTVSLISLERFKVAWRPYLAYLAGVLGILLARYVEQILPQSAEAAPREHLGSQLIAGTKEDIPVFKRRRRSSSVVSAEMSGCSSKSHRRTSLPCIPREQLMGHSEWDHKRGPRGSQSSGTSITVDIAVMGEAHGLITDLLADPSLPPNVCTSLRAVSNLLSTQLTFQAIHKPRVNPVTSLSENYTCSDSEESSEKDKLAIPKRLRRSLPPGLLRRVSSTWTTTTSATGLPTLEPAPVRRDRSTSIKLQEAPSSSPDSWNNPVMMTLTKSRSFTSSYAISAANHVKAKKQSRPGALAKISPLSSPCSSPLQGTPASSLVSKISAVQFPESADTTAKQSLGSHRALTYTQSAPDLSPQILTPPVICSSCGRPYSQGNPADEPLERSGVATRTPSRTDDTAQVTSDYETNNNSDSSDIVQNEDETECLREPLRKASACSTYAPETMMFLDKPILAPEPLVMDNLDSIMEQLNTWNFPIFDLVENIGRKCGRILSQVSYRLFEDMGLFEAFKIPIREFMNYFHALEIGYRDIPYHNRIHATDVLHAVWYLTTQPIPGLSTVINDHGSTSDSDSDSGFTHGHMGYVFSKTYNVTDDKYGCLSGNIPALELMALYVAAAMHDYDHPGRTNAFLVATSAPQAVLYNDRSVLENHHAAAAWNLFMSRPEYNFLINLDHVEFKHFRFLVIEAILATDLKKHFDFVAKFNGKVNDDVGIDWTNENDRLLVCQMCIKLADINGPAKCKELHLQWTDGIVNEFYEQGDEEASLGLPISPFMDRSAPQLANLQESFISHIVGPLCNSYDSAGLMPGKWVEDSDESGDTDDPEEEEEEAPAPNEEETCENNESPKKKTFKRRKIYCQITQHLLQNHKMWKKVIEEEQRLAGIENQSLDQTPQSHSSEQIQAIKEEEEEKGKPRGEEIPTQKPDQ

- Stability [1]: 80%
- inhibition [2]: inactive
- inhibition [3]: inactive
- inhibition [4]: inactive
- inhibition [5]: Active
- PPB [6]: 97%
- inhibition [7]: > 99%
- inhibition [8]: inactive
- solubility [9]: 40 µM (≈ 14.4 µg/mL)
- inhibition [10]: inactive
- inhibition [11]: inactive
- inhibition [12]: Active
- Stability [13]: 2%
- inhibition [14]: inactive
- pIC50 [15]: 6.59
- inhibition [16]: inactive
Compound: CCCC(=O)Nc1cccc(NC(=O)c2ccccc2Br)c1

— ChEMBL document CHEMBL2046322, “Discovery of 1,3-Diaminobenzenes as Selective Inhibitors of Platelet Activation at the PAR1 Receptor” (ACS Med Chem Lett, 2012)
